The source of these data is PMC7518337 (Chemistry of materials : a publication of the American …, 2018).

Series [1] concerns xenografted HCT116 p53^+/+ tumors. The experiment in a line: In vivo antitumor activity in colon cancer xenograft model. Also noted: species or system BALB/c nude mice. The following applies: for amounts of apoptotic cells in xenograft tumors (TUNEL assay): compared to the control, Figure 6E. Summed up:
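Nude mice carried subcutaneous HCT116 p53+/+ xenografts in the right flank. They were randomised into groups of n = 6 and dosed every other day on days 1, 3, 5, 7, 9, 11 and 13. Test compounds and Nutlin-3 were given at 3 mg/kg, doxorubicin at 1.5 mg/kg, and PBS served as control. Tumors were excised on day 13 for H&E and TUNEL staining (×200). Mean ± s.e., n = 5.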

The nature of series [2]: In vivo safety evaluation during and after anticancer treatment. Set-up: species or system mice. Summed up: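 Xenograft-bearing nude mice were treated with test compound or doxorubicin control over a 13-day regimen. During and after treatment, blood counts (WBC, RBC, thrombocytes), liver weight, serum ALT and AST, and CRE and BUN were determined. A hospital clinical laboratory ran these by standard procedures. Liver and kidney sections were H&E stained. Mean ± s.e., t-test.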

The test system of a further series is HCT116 p53^+/+ cells. Nature of the series: Cell cycle distribution. The class given is cell-based. The following applies: 200 nM PSP-^DPMI, 5 μM Nutlin3, 24 h.
The next series has as its system p53 and p21 expression. The experiment in a line: Western blot analysis of p53 and p21. The class given is cell-based. As to conditions: PSP-^DPMI 200 nM, Nutlin3 5 μM, 24 h, p53 in HCT116 p53^+/+, MCF7, A375, p21 in HCT116 p53^+/+, vs PSP, PBS control. In general terms: A western blot detects proteins with antibodies after separation by electrophoresis.
The conditions of series [3]: clinical trial in liposarcoma; cited from earlier work.

In the case of `COc1cccc2c1C(=O)c1c(O)c3c(c(O)c1C2=O)C[C@@](O)(C(=O)CO)C[C@@H]3O[C@H]1C[C@H](N)[C@H](O)[C@H](C)O1` [DOX, doxorubicin], the “amounts of apoptotic cells in xenograft tumors (TUNEL assay)” value in series [1] is on record as “significantly increased”. The “tumor pathomorphology (H&E)” value in series [1] (tumors isolated on day 13, Figure 6C) was “misshapen tumors and cells”. In series [2] (Figure 8B–D), the “blood cell counts (WBCs, thrombocyte, RBCs)” value was “a certain level of leukopenia and thrombopenia”. The “kidney function and histology (CRE, BUN, H&E)” value in series [2] (Figure 8I–K) is on record as “symptoms of glomerular lesions”. The spleen health entry in series [2] (Figure S15) is “serious spleen failure”. For the same compound, the body weight result in series [2] (after a 13-day administration, Figure S14) is “significant decrease of body weight”. Further, the liver weight entry in series [2] (compared to healthy mice, Figure 8E) is given as “decreased liver weight”. The “levels of liver enzymes ALT and AST” value in series [2] (serum, compared to control or healthy mice, Figure 8F,G) was “aberrant levels”.
With `COc1ccc(C2=N[C@@H](c3ccc(Cl)cc3)[C@@H](c3ccc(Cl)cc3)N2C(=O)N2CCNC(=O)C2)c(OC(C)C)c1` [Nutlin3], in the series with HCT116 p53^+/+ cells, the cell cycle effect result was “arrest in G0/G1 phase”. For the same compound, the “expression of p53 or p21” value with p53 and p21 expression is “significantly increased the expression of p53 or p21”. The “amounts of apoptotic cells in xenograft tumors (TUNEL assay)” value in series [1] was “significantly increased”.
With `CCOc1cc(C(C)(C)C)ccc1C1=N[C@@](C)(c2ccc(Cl)cc2)[C@@](C)(c2ccc(Cl)cc2)N1C(=O)N1CCN(CCCS(C)(=O)=O)CC1` [RG7112], in series [3], the “adverse events in patients” value was “thrombocytopenia and neutropenia have been seen in many patients”.
